Results from different studies.
BTK: Tyrosine-protein kinase BTK (BTK, Homo sapiens, UniProt Q06187)

[2H]c1cc(C)c(NC(=O)c2cnc(Nc3cc(N4CC[C@@H](N)C4)nc(C)n3)s2)c(Cl)c1
inhibition (BTK; enzyme activity, inhibitor, mobility shift; 1 nM): 52%

Cc1cc(-c2ccnc3[nH]cc(F)c23)cc(F)c1[C@@]1(O)[C@H](C)CN(C(=O)CN)C[C@@H]1C
remaining activity (RAC-beta serine/threonine-protein kinase (AKT2, Homo sapiens, UniProt P31751); enzyme activity, inhibitor; 15 nM): 94.5%

C1=C/COCc2cc(ccc2OCCN2CCCC2)Nc2nccc(n2)-c2cccc(c2)COC/1
remaining binding (Serine/threonine-protein kinase Nek11 (NEK11, Homo sapiens, UniProt Q8NG66); binding; 0.1 µM): 95%

CCCCC(=O)Nc1ccc(-c2ccc3ncn(CCC)c(=O)c3c2)cn1
remaining binding (Mast/stem cell growth factor receptor Kit (KIT, Homo sapiens, UniProt P10721, V559D); binding, competition with immobilised ligand; 0.5 µM): 99%

Cc1nc(Nc2ncc(C(=O)Nc3c(C)cccc3Cl)s2)cc(N2CC[C@@H](O)C2)n1
inhibition (BTK; enzyme activity, inhibitor, mobility shift; 1 nM): 74%

C#Cc1cc(-c2cc(Nc3nc(N[C@@H](C)c4ccc(F)cn4)ncc3Cl)n[nH]2)ccc1C=O
inhibition (Mitogen-activated protein kinase kinase kinase 19 (MAP3K19, Homo sapiens, UniProt Q56UN5); enzyme activity, inhibitor; 0.2 µM): 3.1%

O=C(COc1ccc(Cl)c(F)c1)NC12CC(NC(=O)c3cnc(C(F)F)cn3)(C1)C2
inhibition (Translation initiation factor eIF2B subunit beta/Translation initiation factor eIF2B subunit delta (Homo sapiens, UniProt P49770+Q9UI10); ligand displacement, TR-FRET; 100 µM): 100%

Cc1cc(O)c(-c2ccc([C@@H](C)CN(C)C)cc2)c2c1[nH]c(=O)c1sccc12
inhibition (Ribosomal protein S6 kinase alpha-5, N-terminal kinase domain (RPS6KA5, Homo sapiens, UniProt O75582); enzyme activity, inhibitor; 0.1 µM): 3.82%

C#Cc1cnc(Nc2ccnc(CO)c2)nc1Nc1ccccc1S(C)(=O)=NC#N (stereo not drawn)
remaining signal (Atypical kinase COQ8A, mitochondrial (COQ8A, Homo sapiens, UniProt Q8NI60); cell-free assay; 1 µM): 97%

N#Cc1ccc(NC(=O)Nc2ccccc2)cc1
remaining binding (Mast/stem cell growth factor receptor Kit (KIT, Homo sapiens, UniProt P10721, D816V); cell-free assay, competition with immobilised ligand; 25 µM): 89%

[2H]c1cc(C)c(NC(=O)c2cnc(Nc3cc(N4CC[C@H](O)C4)nc(C)n3)s2)c(Cl)c1
inhibition (BTK; enzyme activity, inhibitor, mobility shift; 1 nM): 72%

COc1ccc2oc(-c3ccc4nc(N)oc4c3)c/c(=N\c3ccccc3NC(=O)CCN)c2c1
remaining binding (Casein kinase II subunit alpha (CSNK2A1, Homo sapiens, UniProt P68400); binding; 1 µM): 106%

[2H]c1cc(C)c(NC(=O)c2cnc(Nc3cc(N4CCCCC4)nc(C)n3)s2)c(Cl)c1
inhibition (BTK; enzyme activity, inhibitor, mobility shift; 1 nM): 90%

C[C@H](NC(=O)C(=O)Nc1ccccc1C(C)(C)C)C(=O)N[C@@H](CC(=O)O)C(=O)COc1c(F)c(F)cc(F)c1F
kinact/KI (Caspase-4 (Casp4, Mus musculus, UniProt P70343); enzyme activity, inhibitor): 448000 M⁻¹ s⁻¹

CN(C)CCOC(=O)COc1ccc(Cl)cc1
inhibition (D(4) dopamine receptor (DRD4, Homo sapiens, UniProt P21917); ligand displacement, radioligand; 1 µM, cell membranes): -12.4%
